These results are taken from ChEMBL document CHEMBL2057112, “Enamino-oxindole HIV protease inhibitors” (Bioorg Med Chem Lett, 2012).

Molecules are shown by their SMILES.

Assay [1] is described as follows: Inhibition of wild type Human immunodeficiency virus protease expressed in Escherichia coli using ArgGlu(EDANS)SerGlnAsnTyrProIleValGlnLys(DABCYL)Arg as substrate preincubated with compound for 0.5 to 1 min measured by fluorometric analysis at pH 6.5.
Assay [2] is described as follows: Inhibition of Human immunodeficiency virus protease M8 mutant expressed in Escherichia coli using ArgGlu(EDANS)SerGlnAsnTyrProIleValGlnLys(DABCYL)Arg as substrate preincubated with compound for 0.5 to 1 min measured by fluorometric analysis at pH 6.5.
The nature of assay [3]: Inhibition of Human immunodeficiency virus protease M9 mutant expressed in Escherichia coli using ArgGlu(EDANS)SerGlnAsnTyrProIleValGlnLys(DABCYL)Arg as substrate preincubated with compound for 0.5 to 1 min measured by fluorometric analysis at pH 6.5.
Assay [4] is described as follows: Inhibition of Human immunodeficiency virus protease M10 mutant expressed in Escherichia coli using ArgGlu(EDANS)SerGlnAsnTyrProIleValGlnLys(DABCYL)Arg as substrate preincubated with compound for 0.5 to 1 min measured by fluorometric analysis at pH 6.5.
Assay [5] has as its system Human immunodeficiency virus 1. The assay can be described thus: Antiviral activity against Human immunodeficiency virus 1 HXB2 expressing wild type protease infected in human MT4 cells after 5 days by MTT assay. Format: functional, organism-based. To be noted: Human immunodeficiency virus 1, HXB2, MT4, 120 h. For orientation: Tetrazolium assays rely on reduction of a dye to a coloured formazan, in cell work by metabolically active cells.

Assay [6] deals with Human immunodeficiency virus 1. The assay is described as follows: Antiviral activity against Human immunodeficiency virus 1 HXB2 expressing protease M8 mutant infected in human MT4 cells after 5 days by MTT assay. As to conditions: Human immunodeficiency virus 1, HXB2, MT4, 120 h. In kind it is functional, organism-based.
Assay [7] concerns Human immunodeficiency virus 1. The assay can be described thus: Antiviral activity against Human immunodeficiency virus 1 HXB2 expressing protease M9 mutant infected in human MT4 cells after 5 days by MTT assay. As to conditions: Human immunodeficiency virus 1, HXB2, MT4, 120 h. Format: functional, organism-based.
Assay [8] relates to Human immunodeficiency virus 1. The assay can be described thus: Antiviral activity against Human immunodeficiency virus 1 HXB2 expressing protease M10 mutant infected in human MT4 cells after 5 days by MTT assay. In kind it is functional, organism-based. As to conditions: Human immunodeficiency virus 1, HXB2, MT4, 120 h.
Assay [9] has as its system Human immunodeficiency virus 1. The assay can be described thus: Antiviral activity against Human immunodeficiency virus 1 HXB2 expressing protease M3 mutant infected in human MT4 cells after 5 days by MTT assay. Format: functional, organism-based. To be noted: Human immunodeficiency virus 1, HXB2, MT4, 120 h. An outline of the steps:
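MT-4 cells (AIDS Research and Reference Reagent Program) exposed to 50% tissue culture infective doses (TCID₅₀) of virus with various concentrations of test compound for 5 days. MTT solution then added and absorbance measured. Mutant strains carry 10–17 resistance mutations with phenotypic resistance to marketed PIs; all include I84V except M7. IC₅₀ reported.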

For the compound `CC(C)CN(C[C@@H](O)[C@H](Cc1ccccc1)NC(=O)O[C@H]1CO[C@H]2OCC[C@H]21)S(=O)(=O)c1ccc2c(c1)CC(=O)N2`, the Ki (in general, a dissociation constant, usually derived from enzyme kinetics or from competition with a known ligand) in assay [1] was less than 0.1 nM; in assay [2], 0.53 nM; in [3], 0.95 nM; in assay [4], 14 nM. For the same compound, the IC50 (in general, the midpoint of a concentration-inhibition curve) was 82 nM in assay [5], 150 nM in assay [6], 110 nM in [7] and 930 nM in assay [8].

As to `CC(C)CN(C[C@@H](O)[C@H](Cc1ccccc1)NC(=O)O[C@H]1CO[C@H]2OCC[C@H]21)S(=O)(=O)c1ccc2c(c1)C(=CNc1ccccc1)C(=O)N2`, the Ki is less than 0.1 nM in assay [1], 0.46 nM in [2], 1.2 nM in [3] and 13 nM in assay [4]. Further, the IC50 in [5] is 13 nM; in assay [6] it was 110 nM; in assay [7], 100 nM; in assay [8], greater than 400 nM.

Consider `CC(C)CN(C[C@@H](O)[C@H](Cc1ccccc1)NC(=O)O[C@H]1CO[C@H]2OCC[C@H]21)S(=O)(=O)c1ccc2c(c1)C(=CNC(C)(C)C)C(=O)N2` (mixture of isomers), for which the Ki is less than 0.1 nM in [1], 0.35 nM in [2], 0.72 nM in [3] and 14 nM in assay [4]. Moreover, the IC50 in [5] is 9 nM; in assay [6], 35 nM; in [7] it was 25 nM; in assay [8], 200 nM.

With `CC(C)CN(C[C@@H](O)[C@H](Cc1ccccc1)NC(=O)O[C@H]1CO[C@H]2OCC[C@H]21)S(=O)(=O)c1ccc2c(c1)C(=CN(C)C)C(=O)N2` (mixture of isomers), the inhibition constant (Ki) in assay [1] is less than 0.1 nM; in assay [3], less than 0.3 nM; in [4], less than 1 nM. Besides, the IC50 in assay [5] is 93 nM; in assay [6], 90 nM; in assay [7] it was 65 nM; in [8], 70 nM.

On to `CC(C)CN(C[C@@H](O)[C@H](Cc1ccccc1)NC(=O)O[C@H]1CO[C@H]2OCC[C@H]21)S(=O)(=O)c1ccc2c(c1)C(=CN)C(=O)N2` (mixture of isomers), for which the Ki in assay [1] was less than 0.1 nM; in assay [3], less than 0.3 nM; in [4] it was 3 nM. Besides, the IC50 in [5] worked out at 300 nM; in assay [6] it was 200 nM; in assay [7] it was 200 nM; in assay [8], 180 nM.

Turning to `CNC=C1C(=O)Nc2ccc(S(=O)(=O)N(CC(C)C)C[C@@H](O)[C@H](Cc3ccccc3)NC(=O)O[C@H]3CO[C@H]4OCC[C@H]43)cc21` (mixture of isomers), the Ki in [1] is less than 0.1 nM; in [2], 0.11 nM; in [3], less than 0.3 nM; in [4], less than 1 nM. Further, the IC50 was determined as 60 nM in assay [5], 50 nM in [7], 93 nM in assay [8] and 51 nM in assay [9].

With `CCNC=C1C(=O)Nc2ccc(S(=O)(=O)N(CC(C)C)C[C@@H](O)[C@H](Cc3ccccc3)NC(=O)O[C@H]3CO[C@H]4OCC[C@H]43)cc21` (mixture of isomers), the Ki in assay [1] is less than 0.1 nM; in assay [3], less than 0.3 nM; in assay [4], less than 1 nM. The IC50 in assay [5] was 28 nM; in assay [6] it was 35 nM; in assay [7], 27 nM; in assay [8], 80 nM.

Consider `CC(C)CN(C[C@@H](O)[C@H](Cc1ccccc1)NC(=O)O[C@H]1CO[C@H]2OCC[C@H]21)S(=O)(=O)c1ccc2c(c1)C(=CNC(C)C)C(=O)N2` (mixture of isomers), for which the Ki in assay [1] is less than 0.1 nM; in assay [2] it was 0.11 nM; in assay [3], less than 0.3 nM; in assay [4], less than 1 nM. Further, the IC50 in assay [5] was found to be 15 nM; in [6], 30 nM; in [7] it was 19 nM; in assay [8], 60 nM.

For `CC(C)CN(C[C@@H](O)[C@H](Cc1ccccc1)NC(=O)O[C@H]1CO[C@H]2OCC[C@H]21)S(=O)(=O)c1ccc2c(c1)C(=CNC1CC1)C(=O)N2` (mixture of isomers), the inhibitory constant (Ki) in [1] was less than 0.1 nM; in [2], 0.12 nM; in assay [3], less than 0.3 nM; in [4], 2.1 nM. The IC50 was determined as 24 nM in [5], 32 nM in assay [6], 25 nM in assay [7] and 300 nM in [8].

In the case of `CC(C)CN(C[C@@H](O)[C@H](Cc1ccccc1)NC(=O)O[C@H]1CO[C@H]2OCC[C@H]21)S(=O)(=O)c1ccc2c(c1)C(=CNCCNc1ccccc1)C(=O)N2` (mixture of isomers), the Ki is less than 0.1 nM in assay [1], 0.39 nM in assay [2], less than 0.3 nM in assay [3] and 3 nM in [4]. The IC50 in assay [5] was greater than 80 nM; in [6], 160 nM; in assay [7], 80 nM; in assay [8] it was 120 nM.

With `CC(C)CN(C[C@@H](O)[C@H](Cc1ccccc1)NC(=O)O[C@H]1CO[C@H]2OCC[C@H]21)S(=O)(=O)c1ccc2c(c1)C(=CNCCN(C)C)C(=O)N2` (mixture of isomers), the Ki in [1] was less than 0.1 nM; in [2] it was 0.57 nM; in assay [3], less than 0.3 nM; in assay [4] it was 1.7 nM. Moreover, the IC50 in [5] was greater than 400 nM.

With `COCCNC=C1C(=O)Nc2ccc(S(=O)(=O)N(CC(C)C)C[C@@H](O)[C@H](Cc3ccccc3)NC(=O)O[C@H]3CO[C@H]4OCC[C@H]43)cc21` (mixture of isomers), the Ki is 0.11 nM in assay [1], less than 0.1 nM in [2], less than 0.3 nM in assay [3] and 1.2 nM in [4]. Moreover, the results for the IC50 in [5], in assay [7] and in assay [8] were 70 nM, 42 nM and 48 nM, respectively.

On to `CC(C)CN(C[C@@H](O)[C@H](Cc1ccccc1)NC(=O)O[C@H]1CO[C@H]2OCC[C@H]21)S(=O)(=O)c1ccc2c(c1)C(=CNCCO)C(=O)N2` (mixture of isomers), for which the inhibition constant (Ki) in assay [1] is less than 0.1 nM; in [2], 0.11 nM; in [3] it was less than 0.3 nM; in assay [4], less than 1 nM. In addition, the half-maximal inhibitory concentration (IC50) in assay [5] was greater than 400 nM; in assay [7], 800 nM; in assay [8], 400 nM.

Take `CC(C)CN(C[C@@H](O)[C@H](Cc1ccccc1)NC(=O)O[C@H]1CO[C@H]2OCC[C@H]21)S(=O)(=O)c1ccc2c(c1)C(=CNCCc1ccccc1)C(=O)N2` (mixture of isomers): the Ki in assay [1] was less than 0.1 nM; in [2], 0.17 nM; in assay [3] it was less than 0.3 nM; in assay [4] it was 1.3 nM. Further, the IC50 came out at 22 nM in assay [5], 61 nM in assay [6], 28 nM in [7] and 110 nM in [8].

On to `CC(C)CN(C[C@@H](O)[C@H](Cc1ccccc1)NC(=O)O[C@H]1CO[C@H]2OCC[C@H]21)S(=O)(=O)c1ccc2c(c1)C(=CNCc1nc3ccccc3[nH]1)C(=O)N2` (mixture of isomers), for which the Ki is less than 0.1 nM in assay [1], less than 0.3 nM in assay [3] and less than 1 nM in [4]. For the same compound, the IC50 in [5] is greater than 400 nM.

As to `Cc1nc(CNC=C2C(=O)Nc3ccc(S(=O)(=O)N(CC(C)C)C[C@@H](O)[C@H](Cc4ccccc4)NC(=O)O[C@H]4CO[C@H]5OCC[C@H]54)cc32)cs1` (mixture of isomers), the values for the Ki in assay [1], in [3] and in assay [4] were less than 0.1 nM, less than 0.3 nM and less than 1 nM, respectively. Moreover, the IC50 in assay [5] stood at 45 nM; in [6], 40 nM; in assay [7] it was 30 nM; in assay [8], 29 nM.

In the case of `CC(C)CN(C[C@@H](O)[C@H](Cc1ccccc1)NC(=O)O[C@H]1CO[C@H]2OCC[C@H]21)S(=O)(=O)c1ccc2c(c1)C(=CNCc1ccncc1)C(=O)N2` (mixture of isomers), the inhibition constant Ki is less than 0.1 nM in assay [1], less than 0.3 nM in [3] and less than 1 nM in [4]. The IC50 is 300 nM in [5], 270 nM in assay [6], 220 nM in [7] and 110 nM in assay [8].

With `CCN(C=C1C(=O)Nc2ccc(S(=O)(=O)N(CC(C)C)C[C@@H](O)[C@H](Cc3ccccc3)NC(=O)O[C@H]3CO[C@H]4OCC[C@H]43)cc21)CC` (mixture of isomers), the Ki in assay [1] was less than 0.1 nM; in [3] it was less than 0.3 nM; in assay [4], less than 1 nM. The IC50 in assay [5] was 38 nM; in assay [6], 40 nM; in assay [7], 21 nM; in assay [8] it was 41 nM.
